For data set [1], the system named is Trypanosoma cruzi. Briefly: Antitrypanosomal activity against Trypanosoma cruzi in mouse peritoneal macrophages. It counts as functional, organism-based. Put shortly: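 Primary mouse peritoneal macrophages, 30 000/well, infected after 24 h with about 10 000 trypomastigotes alongside 4-fold drug dilutions. 7 days at 37 °C, 5% CO2.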
In the next data set the test system is Leishmania infantum. Briefly: Antileishmanial activity against Leishmania infantum MHOM/MA(BE)/67 amastigotes in mouse peritoneal macrophages. In kind it is functional, organism-based. Put shortly: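 Amastigotes from serially passaged Syrian hamster infection; macrophages elicited by intraperitoneal 2% starch, harvested 24-48 h later. 5-day incubation; Giemsa-stained microscopic count; % reduction of parasite burden vs control, IC50 determined.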

The subject of data set [2] is Trypanosoma brucei brucei. Kind of data set: Antitrypanosomal activity against Trypanosoma brucei brucei. In kind it is functional, organism-based.
Another data set has as its system Plasmodium falciparum. Briefly: Antiplasmodial activity against chloroquine-sensitive Plasmodium falciparum Ghana by LDH reporter assay. It counts as functional, organism-based.
In the next data set the test system is MRC5. Kind of data set: Cytotoxicity against human MRC5 cells by alamar-blue assay. It counts as cell-based. Put shortly: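 Cells seeded at 5000/well, washed after 24 h, then given 4-fold dilutions in RPMI + 5% FCS, final DMSO below 0.5%. 7 days at 37 °C, 5% CO2, untreated controls included.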
Data set [3] concerns Trypanosoma cruzi. Kind of data set: Antitrypanosomal activity against Trypanosoma cruzi trypomastigotes assessed as immobilized trypomastigotes after 48 hrs. It counts as functional.
Data set [4] in a line: Cytotoxicity in Leishmania infantum MHOM/MA(BE)/67 amastigotes infected mouse peritoneal macrophages. In kind it is cell-based. The following applies: macrophage.

This note sets out measurements from ChEMBL document CHEMBL1157289, “Antiparasitic activity of some xanthones and biflavonoids from the root bark of Garcinia livingstonei” (J Nat Prod, 2006).

SMILES strings stand for the structures.

In the case of `CC(C)=CCc1cc(O)c2c(=O)c3cccc(O)c3oc2c1O`, the IC50 in the data set on Trypanosoma cruzi [1] is 7 µM; in the data set with Leishmania infantum, 27 µM; in data set [2] it was 0.87 µM; in the data set with Plasmodium falciparum, 10 µM; in the data set with MRC5, over 32 µM.
Taken in the same sequence, the figures for `CC(C)=CCCC1(C)C=Cc2c(cc(O)c3c(=O)c4cccc(O)c4oc23)O1` (stereo not drawn) were 8 µM, over 64 µM, 5 µM, 52 µM and over 64 µM.
Consider `C=CC(C)(C)c1cc(O)c2oc3c4c(ccc3c(=O)c2c1O)C=CC(C)(C)O4`, for which, in the data set on Trypanosoma cruzi [3], the MC100 amounted to 8 µM.
Take `CC(C)=CCC/C(C)=C/Cc1c(O)cc(O)c2c(=O)c3cccc(O)c3oc12`: the IC50 in the data set on Trypanosoma cruzi [1] is 5.7 µM; in the data set on Leishmania infantum, over 64 µM; in data set [2], 2 µM; with Plasmodium falciparum, 59 µM; with MRC5, over 64 µM.
On to `COc1ccc([C@@H]2CC(=O)c3c(O)cc(O)c([C@@H]4C(=O)c5c(O)cc(O)cc5O[C@H]4c4ccc(O)cc4)c3O2)cc1`, for which the IC50 in the data set with Trypanosoma cruzi [1] is 34.7 µM; in the data set with Leishmania infantum, over 64 µM; in data set [2] it was 28.3 µM; in the data set on Plasmodium falciparum, 6 µM; in the data set on MRC5, 38 µM.
For `CC1=C[C@H](c2cc(O)c3c(=O)c4cccc(O)c4oc3c2O)[C@](C)(/C=C/c2cc(O)c3c(=O)c4cccc(O)c4oc3c2O)CC1` [GARCILIVIN A], the IC50 in the data set with Trypanosoma cruzi [1] worked out at 4 µM; in the data set on Leishmania infantum it was 32 µM; in data set [2], 0.4 µM; in the data set with Plasmodium falciparum it was 6.7 µM; with MRC5, 2 µM. The Activity result in data set [4] is recorded as “Toxic”.
For the molecule `CC1=C[C@@H](c2cc(O)c3c(=O)c4cccc(O)c4oc3c2O)[C@](C)(/C=C/c2cc(O)c3c(=O)c4cccc(O)c4oc3c2O)CC1` [GARCIVILIN C], the concentration for half-maximal inhibition (IC50) with Trypanosoma cruzi [1] was 39.2 µM; in the data set with Leishmania infantum it was over 64 µM; in data set [2], 7.7 µM; with Plasmodium falciparum, over 64 µM; in the data set with MRC5, 52.3 µM.
In turn, `O=C1c2c(O)cc(O)cc2O[C@H](c2ccc(O)cc2)[C@H]1c1c(O)cc(O)c2c(=O)cc(-c3ccc(O)c(O)c3)oc12` [MORELLOFLAVONE] yielded an IC50 with MRC5 of over 64 µM.
